Each structure is given as a SMILES string.

What is called EC50 is the concentration needed to bring the measured effect to its halfway point.

Common to all, as to format: cell-based
Experiment [1] has as its target T1, RAS guanyl-releasing protein 1 (Homo sapiens, UniProt O95267).
T1 sequence (O95267 whole entry): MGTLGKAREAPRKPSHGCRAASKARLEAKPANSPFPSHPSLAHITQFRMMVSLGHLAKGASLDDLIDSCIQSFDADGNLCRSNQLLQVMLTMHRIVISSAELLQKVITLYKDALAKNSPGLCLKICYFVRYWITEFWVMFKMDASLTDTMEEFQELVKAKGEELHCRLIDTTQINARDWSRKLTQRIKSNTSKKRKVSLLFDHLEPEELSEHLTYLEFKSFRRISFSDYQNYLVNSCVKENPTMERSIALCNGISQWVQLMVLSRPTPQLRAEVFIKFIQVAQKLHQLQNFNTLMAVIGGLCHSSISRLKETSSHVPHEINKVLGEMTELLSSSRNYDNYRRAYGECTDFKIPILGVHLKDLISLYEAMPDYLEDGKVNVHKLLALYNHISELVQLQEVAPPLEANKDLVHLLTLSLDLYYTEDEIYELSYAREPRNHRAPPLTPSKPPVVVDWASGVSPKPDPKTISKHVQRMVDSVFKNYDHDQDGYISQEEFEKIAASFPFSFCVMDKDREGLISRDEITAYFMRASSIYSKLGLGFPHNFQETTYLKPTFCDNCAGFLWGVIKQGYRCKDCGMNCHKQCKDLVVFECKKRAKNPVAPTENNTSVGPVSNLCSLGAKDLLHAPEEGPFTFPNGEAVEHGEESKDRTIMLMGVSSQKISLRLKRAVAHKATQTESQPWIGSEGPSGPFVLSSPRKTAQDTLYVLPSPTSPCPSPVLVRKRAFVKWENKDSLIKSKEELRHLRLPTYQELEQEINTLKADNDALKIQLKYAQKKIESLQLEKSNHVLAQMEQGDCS
Put plainly: Activation of GFP-tagged RasGRP1 (unknown origin) expressed in HEK293 cells assessed as ERK1/2 phosphorylation after 30 mins by immunoblot method. A digest of the protocol:
(§1)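 Cells expressing GFP-RasGRP1/3 (HEK293 or LNCaP, 48 h after plating, transfected; expression checked by fluorescence 24-48 h later) or Ramos with endogenous RasGRP3 treated with half-log increasing concentrations (max 10 µM), 1000 nM PMA or DMSO, 37 °C, 30 min, 5% CO2. RasGTP by Raf1 RBD bead pulldown and anti-Pan-Ras immunoblot; pERK by western blot. Band intensities normalized to 1000 nM PMA; EC50 from n = 3.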

The species entered for experiment [2] is Homo sapiens. The experiment in a line: Selectivity ratio of EC50 for PKCdelta in human Ramos cells expressing RasGRP3 to EC50 for RasGRP3 in human Ramos cells.
The species entered for experiment [3] is Homo sapiens. The experiment in a line: Selectivity ratio of EC50 for PKCdelta (unknown origin) expressed in HEK293 cells harboring GFP-tagged RasGRP1 to EC50 for GFP-tagged RasGRP1 (unknown origin) expressed in HEK293 cells.
Experiment [4] is filed under the species Homo sapiens. Put plainly: Selectivity ratio of EC50 for PKCdelta in human Ramos cells expressing RasGRP3 to EC50 for RasGRP3 in human Ramos cells assessed as ERK1/2 phosphorylation.
For experiment [5], the target named is T1, RAS guanyl-releasing protein 1. The experiment in a line: Activation of GFP-tagged RasGRP1 (unknown origin) expressed in HEK293 cells after 30 mins by immunoblot method. A digest of the protocol: as §1
Experiment [6] has the same target. Put plainly: Activation of GFP-tagged RasGRP1 (unknown origin) expressed in human LNCAP cells after 30 mins by immunoblot method. A digest of the protocol:
as §1

For experiment [7], the species on record is Homo sapiens. Put plainly: Selectivity ratio of EC50 for PKCdelta (unknown origin) expressed in HEK293 cells harboring GFP-tagged RasGRP1 to EC50 for GFP-tagged RasGRP1 (unknown origin) expressed in HEK293 cells assessed as ERK1/2 phosphorylation.
The target of experiment [8] is T2, Ras guanyl-releasing protein 3 (Homo sapiens, UniProt Q8IV61).
T2 sequence (Q8IV61 whole entry): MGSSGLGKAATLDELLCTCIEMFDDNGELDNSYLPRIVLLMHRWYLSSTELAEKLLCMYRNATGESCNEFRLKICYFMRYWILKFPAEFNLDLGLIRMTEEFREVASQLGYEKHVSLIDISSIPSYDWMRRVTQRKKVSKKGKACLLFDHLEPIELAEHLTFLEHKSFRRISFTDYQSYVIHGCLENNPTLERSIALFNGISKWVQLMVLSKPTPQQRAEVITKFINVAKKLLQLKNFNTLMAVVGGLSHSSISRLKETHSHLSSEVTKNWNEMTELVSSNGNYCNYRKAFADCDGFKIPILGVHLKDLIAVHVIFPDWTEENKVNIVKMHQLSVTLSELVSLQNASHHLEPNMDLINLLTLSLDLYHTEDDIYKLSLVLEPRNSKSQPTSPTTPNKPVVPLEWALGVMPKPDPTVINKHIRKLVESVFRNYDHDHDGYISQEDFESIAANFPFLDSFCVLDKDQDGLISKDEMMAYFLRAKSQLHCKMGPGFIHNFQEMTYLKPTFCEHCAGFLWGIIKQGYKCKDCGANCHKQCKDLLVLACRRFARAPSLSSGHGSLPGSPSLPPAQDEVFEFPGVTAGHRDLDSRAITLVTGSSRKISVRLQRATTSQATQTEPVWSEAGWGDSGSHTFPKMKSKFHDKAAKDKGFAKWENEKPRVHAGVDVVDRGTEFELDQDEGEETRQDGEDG
Put plainly: Activation of GFP-tagged RasGRP3 (unknown origin) expressed in human LNCAP cells assessed as ERK1/2 phosphorylation after 30 mins by immunoblot method. A digest of the protocol:
as §1
A general note: A western blot detects proteins with antibodies after separation by electrophoresis.

Experiment [9] has as its target T2, Ras guanyl-releasing protein 3. Put plainly: Activation of GFP-tagged RasGRP3 (unknown origin) expressed in HEK293 cells after 30 mins by immunoblot method. A digest of the protocol: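 HEK293 cells grown in EMEM + 10% FBS, transfected after 48 h with GFP-RasGRP3 (Lipofectamine Plus). Treated 30 min at 37 °C, 5% CO2, with half-log increasing concentrations up to 10 µM, 1000 nM PMA or DMSO. Active Ras pulled down from lysates on Raf1-RBD agarose (60 min, 4 °C), immunoblotted with anti-Pan-Ras. Band intensity normalised to 1000 nM PMA. EC50 is the mean of n = 3.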

The species named for experiment [10] is Homo sapiens. Put plainly: Selectivity ratio of EC50 for PKCdelta (unknown origin) expressed in HEK293 cells harboring GFP-tagged RasGRP3 to EC50 for GFP-tagged RasGRP3 (unknown origin) expressed in HEK293 cells assessed as ERK1/2 phosphorylation.
In experiment [11] the target is Protein kinase C delta type (Homo sapiens, UniProt Q05655). Put plainly: Activation of PKCdelta (unknown origin) expressed in human LNCAP cells harboring GFP-tagged RasGRP1 assessed as phosphorylation at ser299 residues after 30 mins by immunoblot method. Put shortly:
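PKCδ activation read as phospho-S299 on western blots of lysates (50 µg protein, 10% SDS-PAGE, milk blocking, anti-PKCδS299 overnight). Cells: GFP-RasGRP1/3-transfected HEK293 or LNCaP, or Ramos, treated 30 min at 37 °C with half-log doses (maximum 10 µM), 1000 nM PMA or DMSO. Scanned intensities normalized to 1000 nM PMA; EC50 mean ± SEM, n = 3; values above 10 µM extrapolated.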

Protein kinase C delta type, sequence (Q05655 whole entry): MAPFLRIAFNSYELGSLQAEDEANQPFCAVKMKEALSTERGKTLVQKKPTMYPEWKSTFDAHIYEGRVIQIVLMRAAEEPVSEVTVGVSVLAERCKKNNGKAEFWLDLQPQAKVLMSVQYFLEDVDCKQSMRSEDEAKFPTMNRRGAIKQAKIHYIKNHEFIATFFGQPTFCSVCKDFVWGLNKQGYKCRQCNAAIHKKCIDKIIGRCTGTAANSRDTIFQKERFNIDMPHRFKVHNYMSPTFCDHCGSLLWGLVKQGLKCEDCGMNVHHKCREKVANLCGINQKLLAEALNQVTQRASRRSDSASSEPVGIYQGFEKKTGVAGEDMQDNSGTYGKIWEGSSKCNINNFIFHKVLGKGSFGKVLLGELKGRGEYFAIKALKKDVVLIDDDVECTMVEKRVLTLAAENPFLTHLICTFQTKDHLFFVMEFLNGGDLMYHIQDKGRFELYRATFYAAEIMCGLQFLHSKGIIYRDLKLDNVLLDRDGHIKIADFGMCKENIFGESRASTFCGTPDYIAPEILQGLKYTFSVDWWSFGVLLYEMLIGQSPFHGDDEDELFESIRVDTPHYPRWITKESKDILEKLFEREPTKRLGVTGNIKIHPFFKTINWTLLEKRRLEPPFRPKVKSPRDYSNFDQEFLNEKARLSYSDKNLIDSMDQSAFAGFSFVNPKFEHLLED

As for `Cn1cc(/C=C2\CC(CO)(COC(=O)C(C)(C)C)OC2=O)c2ccccc21` (stereo unspecified), the half-maximal effective concentration (EC50) in experiment [1] was 4880 nM; in experiment [5] it was 860 nM; in experiment [6], 970 nM; in [8], 2980 nM; in experiment [9], 1830 nM; in experiment [11], 8030 nM. Moreover, the Ratio EC50 was 28.6 in experiment [2]; 14.7 in experiment [3]; 4 in experiment [4]; 2.6 in [7]; 3.6 in experiment [10].

For the origin of these results see ChEMBL document CHEMBL4130626, “α-Arylidene Diacylglycerol-Lactones (DAG-Lactones) as Selective Ras Guanine-Releasing Protein 3 (RasGRP3) Ligands” (J Med Chem, 2018).
